Screens deposited in PubChem BioAssay by The Scripps Research Institute Molecular Screening Center.
Only some compounds are listed: those with a hit (about 1.8% of all), similar ones and a draw of the others.
NPY2 pot ag = potentiates or activates human NPY-Y2 receptor. cells expressing NPY-Y2, potentiator/agonist read-out. activation, % at 3.6 µM. actives 0.45% (n = 220,000). AID 1359; in the data active = activation above about 27%;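 also: cells stimulated with NPY near EC25 plus isoproterenol at EC100; 0% = vehicle plus submaximal agonist and 100% = vehicle plus saturating agonist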
Target sequence (P49146 whole entry, looked up): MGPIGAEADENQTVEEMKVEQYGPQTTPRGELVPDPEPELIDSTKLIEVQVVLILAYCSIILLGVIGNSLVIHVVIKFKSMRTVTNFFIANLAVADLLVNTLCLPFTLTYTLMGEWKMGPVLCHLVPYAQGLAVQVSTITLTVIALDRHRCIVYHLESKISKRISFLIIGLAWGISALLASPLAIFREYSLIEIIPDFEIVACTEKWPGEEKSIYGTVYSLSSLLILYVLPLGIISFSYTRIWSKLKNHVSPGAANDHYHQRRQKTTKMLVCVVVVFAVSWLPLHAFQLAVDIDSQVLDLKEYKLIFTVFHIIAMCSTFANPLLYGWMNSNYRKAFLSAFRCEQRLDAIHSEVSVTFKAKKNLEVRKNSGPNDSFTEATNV
NPY-Y1 PAM-ag = potentiators or agonists of human neuropeptide Y receptor Y1; actives 0.37% (n = 220,000); NPY-Y1 expressing cells, potentiator/agonist activation; activation, % at 3.6 µM; AID 1304; P25929; in the data active = activation above about 33%, passing the limit was not always enough;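 also: cells stimulated with NPY at EC10 then isoproterenol at EC100; 0% = low agonist plus stimulus and 100% = saturating agonist plus stimulus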
NPY Y2 blocker = blocks the human neuropeptide Y Y2 receptor; NPY-Y2 expressing cells, antagonist mode; actives 0.99% (n = 140,000); inhibition, % at 2.7 µM; in the data active = inhibition above about 17%;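 also: 0% = vehicle with agonist challenge and 100% = reference antagonist with challenge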
NPY Y1 blocker = NPY-Y1 (human) receptor antagonism | HEK293-CNG Y1 cells, membrane potential fluorescence; NPY at EC95, then isoproterenol | P25929 | inhibition, % at 3.6 µM | actives 1% (n = 200,000) | AID 1040;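 active = inhibition above the campaign mean inhibition of all tested compounds plus 3 SD, cut at about 20% in these data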;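 also: 0% = DMSO wells given NPY plus isoproterenol and 100% = isoproterenol alone without NPY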
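Material: Y1- and CNG-channel-expressing HEK293 cells / Probe or stimulus: NPY 25 nM then isoproterenol 1 µM plus Ro 20-1724 25 µM / Doses: 3.6 µM single dose, DMSO 0.4% / Schedule: compound incubation 1 h at room temperature, readout 45 min post-stimulation / Signal: membrane potential fluorescence / Benchmarks: isoproterenol-only wells as full block versus NPY-plus-isoproterenol wells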
NPY-Y1 pot conf = human NPY-Y1 potentiation or agonism, confirmation. shares compounds with NPY-Y1 PAM-ag. cell-based NPY-Y1 potentiator/agonist assay. activation, % at 3.6 µM. actives 20% (n = 280); in the data active = activation above about 45%;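 also: cells challenged with NPY at its EC10 plus isoproterenol stimulus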
NPY-Y2 counter = NPY-Y2 potentiation or agonism as NPY-Y1 counter-screen | activation, % at 3.6 µM | AID 1649 | HEK293-CNG cells, membrane-potential fluorescence (FLIPR), 1536-well | actives 20% (n = 280) | shares compounds with NPY-Y1 PAM-ag; in the data active = activation above about 33%
NPY-Y1 agonist = counter-screen for NPY-Y1 potentiators: agonists of human NPY-Y1; actives 50% (n = 280); HEK293 Y1-CNGC, membrane potential fluorescence, agonist mode; AID 1697; shares compounds with NPY-Y1 PAM-ag; activation, % at 3.6 µM;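 active = percent activation above the mean of DMSO-only control wells plus 3 SD of those wells, cut at about 18% in these data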;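 also: cells challenged with isoproterenol plus Ro 20-1724 with no NPY in test wells; Y1 agonism lowers isoproterenol-driven cAMP and reduces probe fluorescence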
NPY-Y2 ag = activates human NPY-Y2, counter-screen for NPY-Y1 hits | activation, % at 3.6 µM | HEK293 Y2-CNGC, membrane potential fluorescence, agonist mode | actives 67% (n = 280) | AID 1698 | shares compounds with NPY-Y1 PAM-ag;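 active = activation above the solvent-only control wells' mean plus 3 SD, cut at about 11% in these data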;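 also: 0% = DMSO with isoproterenol and 100% = 40 nM NPY maximal response; agonism lowers cAMP so well fluorescence drops in active wells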
CNGC counter = blocks cyclic nucleotide gated channel in NPY-Y1 counter-screen; inhibition, % at 3.6 µM; HEK293-CNG parental, isoproterenol cAMP, membrane potential fluorescence; actives 42% (n = 280); AID 1704; shares compounds with NPY-Y1 PAM-ag;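 active = inhibition above the mean of stimulated solvent-only control wells plus 3 SD, cut at about 22% in these data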;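 also: 0% = isoproterenol-stimulated DMSO wells and 100% = unstimulated DMSO wells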
* hit, by the source's call; . = no result given.

SMILES	NPY2 pot ag	NPY-Y1 PAM-ag	NPY Y2 blocker	NPY Y1 blocker	NPY-Y1 pot conf	NPY-Y2 counter	NPY-Y1 agonist	NPY-Y2 ag	CNGC counter
CCCCn1nnc(NC(=O)C(c2ccccc2)c2ccccc2)n1	-16.9	64.4*	.	1.9	-8.4	-4.8	-2.4	7.2	0.2
CSc1ccc(C2NC(=O)c3c(sc4c3CCN(C)C4)N2)cc1 (configuration not stated)	8.3	42.0*	2.2	3.0	3.5	-0.4	-6.0	-2.8	2.6
Cn1c(C(C#N)C2=C(Cl)C(=O)N(c3ccccc3)C2=O)nc2ccccc21 (configuration not stated)	29.9	36.0*	-6.8	-17.3	70.5*	59.6*	83.3*	72.5*	57.6*
C/C(=N/NC(=O)c1cccs1)c1cccs1	-2.1	4.5	.	.	.	.	.	.	.
CCn1cc(C(=O)N2CCc3ccccc32)c(=O)c2cc(S(=O)(=O)N(C)C3CCCCC3)ccc21	9.5	51.4*	2.0	-9.0	-0.6	8.6	2.7	4.0	1.4
C(=Nc1ccc(Nc2ccccc2)cc1)c1ccc2ccccc2c1	21.7	45.9*	3.7	-8.1	-13.7	-8.7	3.3	-0.1	-0.9
CCCC(c1nnnn1Cc1ccco1)N1CCN(c2ccccc2)CC1 (configuration not stated)	-13.3	6.0	.	4.1	.	.	.	.	.
CC(OC(=O)c1ccc(NS(=O)(=O)c2ccc3[nH]c(=O)[nH]c3c2)cc1)C(=O)Nc1ccc(Cl)cc1 (configuration not stated)	-23.4	67.2*	.	2.6	-1.9	-2.9	-4.2	1.7	-3.0
COc1ccc(S(=O)(=O)Nc2ccccc2C(=O)Nc2nc(-c3ccc(F)cc3)cs2)cc1OC	32.2	39.0*	4.0	-5.3	-16.1	9.5	-12.1	7.5	-4.9
Cn1c(CSCc2ccccc2Cl)n[nH]c1=S	-5.9	9.4	.	2.9	.	.	.	.	.
C=CCN(CC(=O)Nc1c(C)cccc1CC)C(=O)SCCC	-13.6	-15.2	10.4	19.6	.	.	.	.	.
Cc1ccc(S(=O)(=O)Nc2nc3ccccc3nc2Nc2cccc(S(=O)(=O)N3CCCC3)c2)cc1	18.2	44.9*	.	-14.0	74.3*	70.7*	66.6*	65.3*	43.8*
CCOC(=O)c1sc(NC(=O)CCCn2nc([N+](=O)[O-])c(Cl)c2C)c(C(=O)OCC)c1C	-2.7	-8.6	1.3	-1.1	.	.	.	.	.
CCCCCCCCCCCCCCCCn1cc[n+](CC(C)=O)c1	23.4	58.2*	.	-4.5	57.8*	25.5	38.3*	18.9*	28.4*
Cc1ccc(NC(=O)/C=N/OCC(=O)NCc2ccccc2Cl)cc1	-3.2	10.3	.	.	.	.	.	.	.
Cc1cccc(NC(=O)C2CCN(S(=O)(=O)c3cccc4nsnc34)CC2)n1	1.6	-32.9	-1.6	4.6	.	.	.	.	.
CC1=C(C)/C(=N\OS(=O)(=O)c2ccccc2)C=CC1=O	12.3	69.7*	2.9	-4.8	-0.8	12.8	0.9	12.8*	0.0
Cc1ccc(NC2=C(Cl)C(=O)c3ccccc3C2=O)cc1	0.4	3.6	1.2	5.6	.	.	.	.	.
O=C(COc1ccccc1)N1CCc2ccccc21	-2.7	24.3	1.9	0.3	.	.	.	.	.
COc1ccc(NC(=O)c2cc(S(=O)(=O)N3CCCC3)oc2C)cc1	8.3	9.8	.	.	.	.	.	.	.
CCOC(=O)C(C)(C)N(Cc1cccc(C)c1)S(=O)(=O)c1ccc(Cl)c([N+](=O)[O-])c1	27.4	66.0*	-3.4	-9.1	33.9	28.6	38.7*	30.7*	46.1*
Cc1nn(CC(=O)NCc2ccc(-n3cccn3)cc2)c(C)c1[N+](=O)[O-]	10.4	1.6	6.9	4.0	.	.	.	.	.
Cc1cc(C)cc(OCC(O)CN2CCN(Cc3ccc4c(c3)OCO4)CC2)c1 (configuration not stated)	11.4	50.0*	.	-2.0	-15.2	-4.1	-2.6	8.2	-11.4
